The source of these data is ChEMBL document CHEMBL1125789, “Synthesis and selective class III antiarrhythmic activity of novel N-heteroaralkyl-substituted 1-(aryloxy)-2-propanolamine and related propylamine derivatives” (J Med Chem, 1991).

Experiment [1] is filed under the species Canis familiaris. The experiment is described as follows: Repolarization to reach -60mV, in canine Purkinje Fibers at a concentration of 3.0 uM at 300 ms (simulating tachycardia). In kind it is functional, Canis lupus familiaris, Purkinje fiber. An outline of the steps: (§1)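 Isolated canine Purkinje fiber bundles were driven by square-wave pulses 2.0 ms long at 2× threshold and equilibrated ≥1 h to steady state. Each concentration was superfused 45–60 min before recording, and action potentials were sampled at 4–6 sites per fiber in control and after drug, giving Vmax and APD to −60 mV.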

Experiment [2] is filed under the species Canis familiaris. Put plainly: Maximum rate of rise of the upstroke of transmembrane potential, in canine Purkinje Fibers at a concentration of 1.0 uM at 300 ms (simulating tachycardia). In kind it is functional. The following applies: Canis lupus familiaris, Purkinje fiber. Also on record: unit not given here. A digest of the protocol: as §1
The species entered for experiment [3] is Canis familiaris. The experiment is described as follows: repolarization to reach -60mV, in canine Purkinje Fibers at a concentration of 3.0 uM at 1000 ms (simulating normal heart rate). It counts as functional, Canis lupus familiaris, Purkinje fiber. A digest of the protocol:
(§2)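 Purkinje fiber bundles were stimulated with square-wave current pulses of 2.0 ms at twice threshold and equilibrated for at least 1 h, or until action potential parameters were steady. Each concentration was superfused for 45-60 min to reach steady state. Action potentials were recorded at four to six sites per fiber, under control and after drug.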

Experiment [4] has as its system Canis familiaris. Put plainly: Atrial conduction time by the compound in open chest anesthetized dog, after iv administration at a dose of 5.0 mg/kg. In kind it is functional, Canis lupus familiaris, Cardiac atrium. More on the design: unit not given here. An outline of the steps: (§3)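 Mongrel dogs anesthetized with sodium pentobarbital (30 mg/kg iv, then 5 mg/kg per h), chest opened, paced at BCL 300 ms. Atrial conduction time was taken as the interval between electrograms recorded at the proximal and distal sites of the atrial recording electrode array, before and after iv or intraduodenal dosing. Values are changes from control.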

Experiment [5] is filed under the species Canis familiaris. The experiment is described as follows: Maximum rate of rise of the upstroke of transmembrane potential, in canine Purkinje Fibers at a concentration of 0.3 uM at 1000 ms (simulating normal heart rate). It counts as functional. More on the design: unit not given here. Particulars: Canis lupus familiaris, Purkinje fiber. A digest of the protocol: as §1

Experiment [6] relates to Canis familiaris. Put plainly: Ventricular effective refractory period by the compound in open chest anesthetized dog, after iv administration at a dose of 5.0 mg/kg. In kind it is functional, Canis lupus familiaris, Heart. More on the design: unit not given here.
Experiment [7] relates to Canis familiaris. The experiment is described as follows: Ventricular effective refractory period by the compound in open chest anesthetized dog, after id administration at a dose of 10 mg/kg. It counts as functional, Canis lupus familiaris, Heart. The following applies: route intraduodenal.
The species named for experiment [8] is Canis familiaris. The experiment is described as follows: Maximum rate of rise of the upstroke of transmembrane potential, in canine Purkinje Fibers at a concentration of 0.3 uM at 300 ms (simulating tachycardia). It counts as functional. Also on record: unit not given here. Particulars: Canis lupus familiaris, Purkinje fiber. An outline of the steps:
as §1

Experiment [9] concerns Canis familiaris. The experiment is described as follows: Atrial conduction time by the compound in open chest anesthetized dog, after id administration at a dose of 10 mg/kg. In kind it is functional, Canis lupus familiaris, Cardiac atrium. The following applies: route intraduodenal. A digest of the protocol:
as §3

The test system of experiment [10] is Canis familiaris. The experiment is described as follows: Ventricular conduction time by the compound in open chest anesthetized dog, after id administration at a dose of 10 mg/kg. In kind it is functional, Canis lupus familiaris, Heart. Particulars: route intraduodenal. An outline of the steps:
(§4)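 Mongrel dogs were anesthetized with sodium pentobarbital (30 mg/kg iv, then 5 mg/kg per h), the chest opened, and the heart paced at BCL 300 ms. Compound was given iv or intraduodenally. Ventricular conduction time was taken as the interval between electrograms at the proximal and distal sites of the recording electrode array. 2-5 dogs per dose.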

For experiment [11], the system named is Canis familiaris. The experiment is described as follows: Ventricular conduction time by the compound in open chest anesthetized dog, after iv administration at a dose of 5.0 mg/kg. It counts as functional, Canis lupus familiaris, Heart. More on the design: unit not given here. An outline of the steps: as §4
The subject of experiment [12] is Canis familiaris. The experiment is described as follows: Heart beat by the compound in open chest anesthetized dog, after iv administration at a dose of 5.0 mg/kg. It counts as functional, Canis lupus familiaris. Also on record: unit not given here. An outline of the steps:
(§5)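 Hemodynamics (heart rate, mean arterial pressure) recorded in pentobarbital-anesthetized (30 mg/kg iv, 5 mg/kg per h maintenance) open-chest mongrel dogs during the refractoriness study at BCL 300 ms. Readings were taken before and after iv or intraduodenal compound and expressed as change from control.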

For experiment [13], the system named is Canis familiaris. Put plainly: Mean arterial pressure by the compound in open chest anesthetized dog, after iv administration at a dose of 5.0 mg/kg. In kind it is functional, Canis lupus familiaris, Artery. Also on record: unit not given here. An outline of the steps: as §5
Experiment [14] is filed under the species Canis familiaris. The experiment is described as follows: Maximum rate of rise of the upstroke of transmembrane potential, in canine Purkinje Fibers at a concentration of 3.0 uM at 300 ms (simulating tachycardia). In kind it is functional. More on the design: unit not given here. Particulars: Canis lupus familiaris, Purkinje fiber. A digest of the protocol:
as §1

For experiment [15], the species on record is Canis familiaris. Put plainly: repolarization to reach -60mV, in canine Purkinje Fibers at a concentration of 1.0 uM at 1000 ms (simulating normal heart rate). In kind it is functional, Canis lupus familiaris, Purkinje fiber. A digest of the protocol: as §2
Experiment [16] is filed under the species Canis familiaris. Put plainly: repolarization to reach -60mV, in canine Purkinje Fibers at a concentration of 0.3 uM at 1000 ms (simulating normal heart rate). In kind it is functional, Canis lupus familiaris, Purkinje fiber. A digest of the protocol: as §2
The test system of experiment [17] is Canis familiaris. Put plainly: Heart beat by the compound in open chest anesthetized dog, after id administration at a dose of 10 mg/kg. It counts as functional, Canis lupus familiaris. Particulars: route intraduodenal. An outline of the steps: as §5
Experiment [18] has as its system Canis familiaris. The experiment is described as follows: Atrial effective refractory period by the compound in open chest anesthetized dog, after iv administration at a dose of 5.0 mg/kg. Also on record: unit not given here. In kind it is functional, Canis lupus familiaris, Cardiac atrium. An outline of the steps:
(§6)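 Open-chest mongrel dogs under sodium pentobarbital anesthesia (30 mg/kg iv plus 5 mg/kg per h), paced at basic cycle length 300 ms. Atrial effective refractory period was determined by electrical stimulation before and after iv or intraduodenal compound and reported as change from control.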

Experiment [19] deals with Canis familiaris. Put plainly: Mean arterial pressure by the compound in open chest anesthetized dog, after id administration at a dose of 10 mg/kg. In kind it is functional, Canis lupus familiaris, Artery. Particulars: route intraduodenal. A digest of the protocol:
as §5

For experiment [20], the species on record is Canis familiaris. The experiment is described as follows: Maximum rate of rise of the upstroke of transmembrane potential, in canine Purkinje Fibers at a concentration of 1.0 uM at 1000 ms (simulating normal heart rate). It counts as functional. More on the design: unit not given here. Particulars: Canis lupus familiaris, Purkinje fiber. A digest of the protocol: as §1

The species entered for experiment [21] is Canis familiaris. Put plainly: Repolarization to reach -60mV, in canine Purkinje Fibers at a concentration of 0.3 uM at 300 ms (simulating tachycardia). It counts as functional, Canis lupus familiaris, Purkinje fiber. A digest of the protocol: as §1
The species entered for experiment [22] is Canis familiaris. Put plainly: Maximum rate of rise of the upstroke of transmembrane potential, in canine Purkinje Fibers at a concentration of 3.0 uM at 1000 ms (simulating normal heart rate). In kind it is functional. Also on record: unit not given here. Particulars: Canis lupus familiaris, Purkinje fiber. An outline of the steps: as §1
Experiment [23] concerns Canis familiaris. The experiment is described as follows: Atrial effective refractory period by the compound in open chest anesthetized dog, after id administration at a dose of 10 mg/kg. In kind it is functional, Canis lupus familiaris, Cardiac atrium. The following applies: route intraduodenal. A digest of the protocol:
as §6

For experiment [24], the species on record is Canis familiaris. The experiment is described as follows: Repolarization to reach -60mV, in canine Purkinje Fibers at a concentration of 1.0 uM at 300 ms (simulating tachycardia). In kind it is functional, Canis lupus familiaris, Purkinje fiber. An outline of the steps:
as §1

Consider `CN(Cc1ccc2ccccc2n1)CC(O)COc1ccc(NS(C)(=O)=O)cc1` (centres undefined), for which the APD in the experiment filed under Canis familiaris [1] is 27%; in the experiment filed under Canis familiaris [3] it was 62%; in the experiment filed under Canis familiaris [15], 43%; in the experiment listed under Canis familiaris [16], 19%; in the experiment filed under Canis familiaris [21] it was 8%; in the experiment filed under Canis familiaris [24] it was 19%. In addition, the Vmax in the experiment filed under Canis familiaris [2] is 15; in the experiment filed under Canis familiaris [5], -2; in the experiment listed under Canis familiaris [8], 5; in the experiment filed under Canis familiaris [14], -9; in the experiment listed under Canis familiaris [20] it was 6; in the experiment filed under Canis familiaris [22], -7. For the same compound, the results for the ACT in the experiment on Canis familiaris [4] and in the experiment on Canis familiaris [9] were -9 and -4, respectively. In addition, the VERP is reported as 21 in the experiment with Canis familiaris [6] and 20 in the experiment with Canis familiaris [7]. Besides, the VCT in the experiment on Canis familiaris [10] is 1; in the experiment on Canis familiaris [11] it was -2. The HR with Canis familiaris [12] is listed as -18; with Canis familiaris [17], -15. Besides, the MBP in the experiment with Canis familiaris [13] is reported as -9; with Canis familiaris [19] it was -5. For the same compound, the AERP in the experiment on Canis familiaris [18] amounted to 45; in the experiment on Canis familiaris [23] it was 31.
